Data: ChEMBL document CHEMBL4342473, “Lead Optimization of Benzoxazolone Carboxamides as Orally Bioavailable and CNS Penetrant Acid Ceramidase Inhibitors” (J Med Chem, 2020)
Activity calls are given as the source filed them. The rule behind the calls is not given here.

Key:
[1] = target: T1, Acid ceramidase (Homo sapiens) (UniProt Q13510); test: Inhibition of acid ceramidase in human SH-SY5Y cells assessed as change in intracellular accumulation of HexCer (d18:1/16:0) up to 10 uM measured after 3 hrs by LC/MS analysis; format: cell-based
T1 sequence (whole entry): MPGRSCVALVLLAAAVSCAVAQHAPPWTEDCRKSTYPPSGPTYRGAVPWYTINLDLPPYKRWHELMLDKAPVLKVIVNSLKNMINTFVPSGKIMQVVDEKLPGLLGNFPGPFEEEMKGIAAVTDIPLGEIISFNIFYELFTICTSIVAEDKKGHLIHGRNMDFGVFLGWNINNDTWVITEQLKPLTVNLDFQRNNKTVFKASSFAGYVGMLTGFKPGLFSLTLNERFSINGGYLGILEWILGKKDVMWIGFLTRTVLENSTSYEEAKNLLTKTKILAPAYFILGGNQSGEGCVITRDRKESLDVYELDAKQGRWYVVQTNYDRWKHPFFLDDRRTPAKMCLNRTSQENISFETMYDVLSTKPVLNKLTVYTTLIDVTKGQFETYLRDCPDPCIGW
Outline: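 SH-SY5Y neuroblastoma cells exposed 3 h to 1, 2.5, 5 and 10 μM; AC activity by LC/MS-based assay; ceramide species, sphingosine, SM and HexCer (d18:1/16:0) quantified by LC/MS; means ± S.E.M. of at least six determinations, experiment repeated twice.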

Mus musculus = test: Neuroprotective activity in ip dosed Twitcher mouse model of Krabbe's disease assessed as reduction in GalSph (d18:1) level in brain administered once daily for 20 days measured 1 hr post-last dose by MS analysis; format: functional, organism-based
Outline: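 Twitcher mice dosed i.p. at 30 or 90 mg kg–1 once daily for 20 days from postnatal day 10; sacrificed 1 h after last dose; brain GalSph (d18:1) measured; N = 3 males + 3 females per group.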

[2] = Unbound drug level in brain of C57BL/6J/129SvEV mouse model of Gaucher's disease at 30 mg/kg, ip administered once daily for 14 days measured 1 hr post-last dose; format: ADME, organism-based; conditions: in vivo
Outline: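 4L;C* mice dosed i.p. once daily for 14 days, killed 1 h after last dose (day 14); plasma and brain drug levels measured; unbound concentrations from plasma and brain unbound fractions (mean of two technical replicates); N = 4–8, mixed sexes.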

[3] = Unbound drug level in brain of twitcher mouse model of Krabbe's disease at 30 mg/kg,ip administered once daily for 20 days measured 1 hr post-last dose; format: ADME, organism-based; conditions: in vivo
Outline: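 Twitcher mice dosed i.p. once daily for 20 days, sacrificed 1 h after last dose (day 20); drug measured in plasma and brain; unbound levels from unbound fractions (mean of two technical replicates); N = 3 males + 3 females per group.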

SMILES: CC(C)CNC(=O)n1c(=O)oc2cc(C3CCN(C)CC3)ccc21
- inhibition [1]: inactive
- Activity (Mus musculus): Dose-dependent effect
- Drug uptake(free) [2]: 0.77 µM
- Drug uptake(free) [3]: 0.8 µM
